Laboratory results from ChEMBL document CHEMBL1221371, “Norterpenoids and related peroxides from the formosan marine sponge Negombata corticata” (J Nat Prod, 2010).

Columns and labels:
HepG2 = assay: Cytotoxicity against human HepG2 cells by MTT assay; type: functional, cell-based
Method in brief: (§1)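 Human cancer cell lines were obtained from ATCC. Viability was read colorimetrically by MTT reduction, with doxorubicin as the positive control. IC50 values were derived in µM.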

MCF7 = assay: Cytotoxicity against human MCF7 cells by MTT assay; type: functional, cell-based; method in brief: as §1
MDA-MB-231 = assay: Cytotoxicity against human MDA-MB-231 cells by MTT assay; type: functional, cell-based; method in brief: as §1
[1] = Cytotoxicity against human Hep3B cells by MTT assay; type: functional, cell-based, Hep 3B2; method in brief: as §1
A549 = assay: Cytotoxicity against human A549 cells by MTT assay; type: functional, cell-based; method in brief: as §1

Structure (SMILES) | IC50 (HepG2) [µM] | IC50 (MCF7) [µM] | IC50 (MDA-MB-231) [µM] | IC50 [1] [µM] | IC50 (A549) [µM]
C=C1CCCC(C)(C)C1CC[C@@]1(C)CC[C@H]([C@@H](C)C(=O)O)OO1 (stereo partly drawn) [NAPAPUIN B] | 0.9 | 5.9 | 0.3 | 41.3 | 0.6
C=C1CCCC(C)(C)C1CC[C@]1(C)CCC(=O)O1 (stereo partly drawn) [NEGOMBATOLACTONE] | > 50 | > 50 | > 50 | > 50 | > 50
C=C1CCCC(C)(C)C1CC[C@]1(C)CC[C@H]([C@@H](C)C(=O)OC)OO1 (stereo partly drawn) [NUAPAPUIN B] | 2.9 | 38.5 | 3.5 | 23.7 | 5.38
CC(=O)/C=C/C[C@]1(C)CC[C@H]([C@@H](C)C(=O)O)OO1 [NEGOMBATOPEROXIDE B] | > 50 | > 50 | > 50 | > 50 | > 50
COC(=O)[C@@H](C)[C@@H]1CC[C@](C)(CCC(=O)C(C)(C)CCCC(C)=O)OO1 [DIACARPEROXIDE B] | 11.9 | 11.9 | 11.9 | 11.9 | 11.9
C[C@@H](C(=O)O)[C@H]1CC[C@@](C)(C/C=C/C2(C)CCC(=O)O2)OO1 (stereo partly drawn) [NEGOMBATOPEROXIDE C/D] | > 50 | > 50 | > 50 | > 50 | > 50
C=C1CCCC(C)(C)C1CC[C@@](C)(O)CC[C@@H](O)[C@@H](C)C(=O)OC (stereo partly drawn) [NEGOMBATODIOL] | > 50 | > 50 | > 50 | > 50 | > 50
CC(=O)CCCC(C)(C)C(=O)CCC(C)=O | > 50 | > 50 | > 50 | > 50 | > 50
C/C(=C\CC[C@]1(C)CC[C@H]([C@@H](C)C(=O)O)OO1)CCC12OC1(C)CCCC2(C)C (stereo partly drawn) [NEGOMBATOPEROXIDE A] | > 50 | > 50 | > 50 | > 50 | > 50
COc1cccc2c1C(=O)c1c(O)c3c(c(O)c1C2=O)C[C@@](O)(C(=O)CO)C[C@@H]3O[C@H]1C[C@H](N)[C@H](O)[C@H](C)O1 [DOXORUBICIN] | 0.19 | – | 0.24 | 0.14 | –
